Key:
[1] = Liver microsome stability, human; format: in vitro ADME
[2] = Hepatocyte stability, rat; format: in vitro ADME; settings: pooled rat hepatocytes
Method in brief: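 Test compound (1 μM) in Krebs–Henseleit buffer was incubated with pooled rat hepatocytes (1 × 10^6 cells/mL) at 37 °C, 5% CO2, with samples from 0 to 90 min. Reactions were quenched with ice-cold acetonitrile and centrifuged, and supernatants were analysed by LC–MS/MS. Half-life and CLint were derived from parent remaining. Run in duplicate.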

[3] = Kinetic aqueous solubility; format: physicochemical; settings: kinetic in PBS
Method in brief: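 Miniaturised shake flask: test compound (200 μM) in PBS pH 7.4 was shaken at 600 rpm, 25 °C for 2 h, filtered, and the filtrate half-diluted in acetonitrile. Run in duplicate.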

[4] = LogD at pH 7.4; format: physicochemical; settings: 1-octanol/phosphate-buffered saline (1:1, v/v)
[5] = test system: Pf Dd2 parental line; test: 3H-hypoxanthine 72 h assay, Dd2 parental line; format: cell-based; settings: Plasmodium falciparum, DD2, read-out: Pf Dd2 EC50, Dd2 parental line, 3H-hypoxanthine 72 h; average of two experiments
[6] = test system: K1; test: 3H-hypoxanthine 72 h assay, K1; format: cell-based; settings: Plasmodium falciparum, K1, read-out: Pf multidrug-resistant strain EC50 K1
[7] = test system: NF54; test: 3H-hypoxanthine 72 h assay, NF54; format: cell-based; settings: Plasmodium falciparum, NF54, read-out: Pf multidrug-resistant strain EC50 NF54
[8] = test system: RF12; test: 3H-hypoxanthine 72 h assay, RF12; format: cell-based; settings: Plasmodium falciparum, read-out: Pf multidrug-resistant strain EC50 RF12
[9] = test system: 7G8; test: 3H-hypoxanthine 72 h assay, 7G8; format: cell-based; settings: Plasmodium falciparum, 7G8, read-out: Pf multidrug-resistant strain EC50 7G8
[10] = test system: P. falciparum NF54 female gametes; test: Dual gamete formation assay; format: cell-based; settings: Plasmodium falciparum, NF54, read-out: female gamete EC50
Method in brief: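 Stage V NF54 gametocyte cultures with >0.2% exflagellation were diluted to 12.5 million cells/mL in gametocyte medium containing 10% human serum and no Albumax. They were dispensed warm (625,000 cells/well) onto the test compound. After ookinete medium was added, plates went to 4 °C for 4 min and then 28 °C for 5 min, followed by 24 h at 28 °C in the dark. Female gametes (Pfs25) were scored from one fluorescence image per well.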

[11] = test system: P. berghei EEFs; test: Exoerythrocytic stage assay; format: cell-based; settings: Plasmodium berghei, 48 h, read-out: Pb liver stage EEFs EC50 (SD)
[12] = test system: HepG2; test: HepG2 host cell viability in the liver stage panel; format: cell-based; settings: Homo sapiens, HepG2, 48 h, read-out: HepG2 EC50 (liver stage)
[13] = test system: drug-resistant P. falciparum strains; test: Profiling against a selection of multidrug-resistant parasites; format: cell-based, Plasmodium falciparum
Method in brief: (§1)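 Asexual blood-stage parasites in hypoxanthine-free RPMI 1640 with HEPES, NaHCO3, neomycin (100 μg/mL) and Albumax II (5 g/L). Infected blood (0.3% parasitemia, 2.5% hematocrit) was exposed to a 10-point serial dilution at 37 °C under 93% N2/4% CO2/3% O2. After 48 h, [3H]-hypoxanthine (0.5 μCi/well) was added for 24 h more. Scintillation cpm were normalised to untreated controls, and logit regression gave values as means of two experiments.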

[14] = test system: P. falciparum 3D7 parasites; test: P. falciparum 3D7 asexual-stage parasite LDH viability assay; format: cell-based, Plasmodium falciparum; settings: 3D7 parasite EC50 compared to 17
[15] = Liver microsome stability, mouse; format: in vitro ADME; settings: pooled mouse liver microsomes
Method in brief: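 Test compound (1 μM, phosphate buffer) was incubated with pooled mouse liver microsomes (0.5 mg/mL) at 37 °C, with and without an NADPH regeneration system, sampling at 0, 5, 20, 30, 45 and 60 min. Run in duplicate.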

[16] = test system: 41 resistant 3D7 P. falciparum populations (V259L cyt b Qo site mutation); test: LDH growth assay against 41 resistant populations; format: cell-based; settings: Plasmodium falciparum, 3D7, read-out: EC50 against all three populations
Method in brief: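 Three 3D7 clonal populations were selected by exposure to test compound starting at 2 × EC50, monitored by Giemsa smears and stepped up after recovery. Synchronised ring-stage parasites were then grown 72 h on predispensed compound in RPMI/AlbuMAX and frozen at −80 °C overnight. LDH activity was read with APAD/NBT absorbance at 650 nm.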

[17] = test system: Pf Dd2 strain with an I22L mutation in the Qi site cyt b; test: 3H-hypoxanthine 72 h assay, Dd2 cyt b; format: cell-based, Plasmodium falciparum
Method in brief: as §1

[18] = test system: Pf SB1-A6 strain with a CNV (∼2-fold) and a C276F mutation in DHODH; test: SB1-A6 asexual-stage assay; format: cell-based; settings: Plasmodium falciparum, 72 h, read-out: SB1-A6 EC50
Method in brief: (§2)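 Parasites were sorbitol-synchronised one cycle before setup. Ring stages at 0.5% parasitemia and 2% hematocrit were plated onto twofold compound dilutions and incubated at 37 °C for 72 h. Cells were fixed in 0.25% glutaraldehyde (RT, 30 min), stained with 2.5× SYBR Green (37 °C, 30 min) and counted by flow cytometry. EC50 is the average of three independent experiments.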

[19] = test system: Pf Dd2 expressing ScDHODH; test: ScDHODH asexual-stage assay; format: cell-based; settings: Plasmodium falciparum, DD2, 72 h, read-out: Dd2 ScDHODH EC50
Method in brief: as §2

[20] = test system: mitochondrial electron transport chain of P. falciparum 3D7 asexual parasites; test: ETC biosensor / oxygen consumption rate; format: cell-based, Plasmodium falciparum
Method in brief: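 Magnet-purified trophozoite-infected RBCs were saponin-released (0.05%, 37 °C, 3 min) and washed. Parasites were suspended in MAS buffer with 25 mM malate and 0.002% digitonin and seeded at 5 × 10^6 per Cell-Tak-coated well (800g, 10 min). Seahorse XFe96 OCR was read at baseline, after test compound (5 μM final), after TMPD (0.2 mM) with ascorbate (2 mM), then after NaN3 (10 mM). Each cycle was 20 s mix, 1 min wait, 2.5 min measure.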

| SMILES | hepatocyte CLint at 1 μM [2] | logD at 2 h [4] | EC50 [5] | EC50 [6] | EC50 [7] | EC50 [8] | EC50 [9] | potency against each drug-resistant strain compared to the Dd2 and NF54 wild-type parasites [13] | further results |
| --- | --- | --- | --- | --- | --- | --- | --- | --- | --- |
| CCOC(=O)c1cn(CC)c2cc(N3CCC(C)CC3)c(F)cc2c1=O [Compound 21, Ethyl 1-Ethyl-6-fluoro-7-(4-methyl-1-piperidyl)-4-oxo-quinoline-3-carboxylate] | > 92.4 µL/min/1e6 cells | 3.2 | 0.055 µM | 0.048 µM | 0.065 µM | 0.02 µM | 0.038 µM | equipotent | liver microsomes human CLint [1]: 205.2 µL/min/mg; aqueous solubility pH 7.4 [3]: 22.9 μM; EC50 [10]: > 25 µM; EC50 [11]: 0.024 µM; EC50 [12]: > 50 µM |
| CCn1cc(-c2nc(C)no2)c(=O)c2cc(F)c(N3CCC(Cc4ccccc4)CC3)cc21 [Compound 41, 7-(4-Benzyl-1-piperidyl)-1-ethyl-6-fluoro-3-(3-methyl-1,2,4-oxadiazol-5-yl)quinolin-4-one] | 24.7 µL/min/1e6 cells | 4.2 | 0.004 µM | 0.005 µM | 0.005 µM | 0.002 µM | 0.003 µM | equipotent | fold more potent than 17 [14]: 2 fold; microsomal CLint at 1 μM [15]: 44.1 µL/min/mg; EC50 [16]: ~0.8 µM; difference in sensitivity between the ELQ-300 resistant Dd2 strain and the Dd2 parental strain [17]: no difference in sensitivity; EC50 [18]: 0.48 µM; EC50 [19]: 0.86 µM; OCR upon addition of TMPD ([20]; after compound (5 μM), TMPD (cytochrome c electron donor) added): rescued; effect on malate-dependent oxygen consumption rate (OCR) ([20]; compounds at 5 μM, malate as the energy source): significantly reduce the OCR |

Reference: article PMC10012268 (ACS Infectious Diseases, 2023)
